This note sets out measurements from ChEMBL document CHEMBL1156659, “Cycloartane triterpenoids from Astragalus bicuspis” (J Nat Prod, 2008).

Molecules are shown by their SMILES.

For one assay, the system named is Leishmania major. Put plainly: Antileishmanial activity against Leishmania major DESTO promastigotes after 72 hrs. It is filed as functional, organism-based. In outline: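 Log-phase promastigotes grown at 22-25 °C in RPMI-1640 with 10% heat-inactivated FBS, seeded at 1 × 10^6 cells/mL. Compounds were taken from a 1 mg/mL stock (DMSO, then complete medium), serially diluted, and incubated 21-22 °C for 72 h. Viable parasites were counted microscopically in a Neubauer chamber, and IC50 was derived by curve fitting. Run in duplicate.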

In another assay the test system is NIH3T3. Put plainly: Cytotoxicity against mouse 3T3 cells after 72 hrs by MTT assay. It is filed as cell-based. An outline of the steps:
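Mouse fibroblasts were kept in DMEM with 5% FBS, penicillin and streptomycin at 37 °C under 5% CO2, seeded at 3 × 10^4 cells/mL, and left overnight. Fresh medium holding a compound concentration series was added for 72 h. MTT (2 mg/mL) was added for 4 h, then DMSO, and formazan was read at 540 nm. The value is the concentration giving 50% growth inhibition.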

Where [1] appears, read: Mus musculus, NIH3T3, 72 h, read-out: IC50.

For the compound `CC(C)(O)[C@@H]1CC[C@](C)([C@@H]2[C@@H](O)C[C@@]3(C)[C@@H]4C[C@H](O)[C@H]5C(C)(C)[C@@H](O)CC[C@@]56C[C@@]46CC[C@]23C)O1`, the IC50 was 108 µM in the assay on Leishmania major and over 100 µM in the assay with NIH3T3 (setting [1]).

Take `CO[C@H]1C[C@@H](C)[C@H]2[C@H](C[C@@]3(C)[C@@H]4C[C@H](O)[C@H]5C(C)(C)[C@@H](O[C@@H]6OC[C@@H](O)[C@@H](O)[C@H]6O)CC[C@@]56C[C@@]46CC[C@]23C)O1`: the IC50 was 93.65 µmol with Leishmania major and 52.4 µM in the assay on NIH3T3 (setting [1]).

Turning to `CC(C)(O)[C@@H]1CC[C@](C)([C@H]2[C@@H](O)C[C@@]3(C)[C@@H]4C[C@H](O)[C@H]5C(C)(C)[C@@H](O[C@@H]6OC[C@@H](O)[C@H](O)[C@H]6O)CC[C@@]56C[C@@]46CC[C@]23C)O1`, the IC50 was 56.51 µmol with Leishmania major and 19.51 µmol with NIH3T3 (nih3t3).

Turning to `C[C@@H]1C[C@@H]([C@H](O)CC2CC(=O)NC(=O)C2)C(=O)[C@@H](C)C1` [CYCLOHEXIMIDE], in the assay on NIH3T3 (nih3t3), the IC50 was 0.912 µmol.

Regarding `C[C@@H]1C[C@@]2(O[C@H]3C[C@@]4(C)[C@@H]5C[C@H](O)[C@H]6C(C)(C)[C@@H](O[C@@H]7OC[C@@H](O)[C@@H](O)[C@H]7O)CC[C@@]67C[C@@]57CC[C@]4(C)[C@@H]13)O[C@H](O)[C@]1(C)O[C@H]21`, the results for the IC50 in the assay on Leishmania major and in the assay with NIH3T3 (setting [1]) were 64.35 µmol and over 100 µM, respectively.

In turn, `C[C@@H]1[C@H](O)[C@@H](C)/C=C/C=C/C=C/C=C/C=C/C=C/C=C/[C@H](O[C@@H]2O[C@H](C)[C@@H](O)[C@H](N)[C@@H]2O)C[C@@H]2O[C@](O)(C[C@@H](O)C[C@@H](O)[C@H](O)CC[C@@H](O)C[C@@H](O)CC(=O)O[C@H]1C)C[C@H](O)[C@H]2C(=O)O` [AMPHOTERICIN B] yielded an IC50 with Leishmania major of 0.54 µmol.

For the compound `N=C(N)c1ccc(OCCCCCOc2ccc(C(=N)N)cc2)cc1` [PENTAMIDINE], the IC50 in the assay on Leishmania major came to 4.32 µmol.
